From ChEMBL document CHEMBL1150393, “Evaluation of radiolabeled (hetero)aromatic analogues of N-(2-diethylaminoethyl)-4-iodobenzamide for imaging and targeted radionuclide therapy of melanoma” (J Med Chem, 2008)

Experiments:
Liver [1] = assay: Biodistribution in liver of C57BL/6 mouse bearing mouse B16-F0 cells at 0.74 to 0.92 MBq, iv after 6 hrs; format: ADME, organism-based; conditions: in vivo
Procedure, shortened: (§1)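 Male C57BL6 mice with s.c. left-flank B16-F0 melanoma (5 × 10⁵ cells in PBS). Two mice per time point frozen in liquid nitrogen after CO₂ sacrifice. Eight 40 µm whole-body cryosections per mouse read by multiwire proportional counter. cpm/mm² converted to kBq/g and expressed as %ID/g.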

Spleen [2] = assay: Biodistribution in spleen of C57BL/6 mouse bearing mouse B16-F0 cells at 0.74 to 0.92 MBq, iv after 1 hr; format: ADME, organism-based; conditions: in vivo
Procedure, shortened: (§2)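 [¹²⁵I]-labelled compound given iv by tail vein (0.1 µmol per mouse) to male C57BL6 mice bearing s.c. B16-F0 flank tumours (5 × 10⁵ cells in PBS). Two mice per time point were killed by CO₂, frozen in liquid nitrogen and cut into 40 µm cryosections, eight slices per mouse. Slice radioactivity was read on a multiwire proportional counter, converted to kBq/g and reported as %ID/g.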

[3] = Drug excretion in mouse B16-F0 cells bearing C57BL/6 mouse urine at 0.74 to 0.92 MBq, iv after 72 hrs; format: ADME, organism-based; conditions: in vivo
Procedure, shortened: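 Urine was collected from two B16-F0 tumour-bearing C57BL6 mice for up to 72 h after iv tail-vein injection of the [¹²⁵I]-labelled compound (0.1 µmol). Samples were counted to give cumulative urinary excretion as %ID.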

Thyroid gland [4] = assay: Biodistribution in thyroid of C57BL/6 mouse bearing mouse B16-F0 cells at 0.74 to 0.92 MBq, iv after 72 hrs; format: ADME, organism-based; conditions: in vivo; procedure, shortened: as §2
[5] = Biodistribution in tumor of C57BL/6 mouse bearing mouse B16-F0 cells at 0.74 to 0.92 MBq, iv after 1 hr; format: ADME, organism-based, Neoplasm; conditions: in vivo; procedure, shortened: as §2
[6] = Biodistribution in intestinal content of C57BL/6 mouse bearing mouse B16-F0 cells at 0.74 to 0.92 MBq, iv after 6 hrs; format: ADME, organism-based; conditions: in vivo; procedure, shortened: as §1
[7] = Biodistribution in tumor of C57BL/6 mouse bearing mouse B16-F0 cells at 0.74 to 0.92 MBq, iv after 6 hrs; format: ADME, organism-based, Neoplasm; conditions: in vivo; procedure, shortened: as §2
[8] = Biodistribution in tumor of C57BL/6 mouse bearing mouse B16-F0 cells at 0.74 to 0.92 MBq, iv after 3 hrs; format: ADME, organism-based, Neoplasm; conditions: in vivo; procedure, shortened: as §2
[9] = Biodistribution in Stomach content of C57BL/6 mouse bearing mouse B16-F0 cells at 0.74 to 0.92 MBq, iv after 1 hr; format: ADME, organism-based; conditions: in vivo; procedure, shortened: as §1
Kidney [10] = assay: Biodistribution in kidney of C57BL/6 mouse bearing mouse B16-F0 cells at 0.74 to 0.92 MBq, iv after 3 hrs; format: ADME, organism-based; conditions: in vivo; procedure, shortened: as §1
[11] = Biodistribution in tumor of C57BL/6 mouse bearing mouse B16-F0 cells at 0.74 to 0.92 MBq, iv after 24 hrs; format: ADME, organism-based, Neoplasm; conditions: in vivo; procedure, shortened: as §2
[12] = Biodistribution in gall bladder of C57BL/6 mouse bearing mouse B16-F0 cells at 0.74 to 0.92 MBq, iv after 3 hrs; format: ADME, organism-based; conditions: in vivo; procedure, shortened: as §1
[13] = Biodistribution in intestinal content of C57BL/6 mouse bearing mouse B16-F0 cells at 0.74 to 0.92 MBq, iv after 3 hrs; format: ADME, organism-based; conditions: in vivo; procedure, shortened: as §1
[14] = Biodistribution in uvea of C57BL/6 mouse bearing mouse B16-F0 cells at 0.74 to 0.92 MBq, iv after 1 hr; format: ADME, organism-based, Uveal tract; conditions: in vivo; procedure, shortened: as §2
[15] = Biodistribution in uvea of C57BL/6 mouse bearing mouse B16-F0 cells at 0.74 to 0.92 MBq, iv after 6 hrs; format: ADME, organism-based, Uveal tract; conditions: in vivo; procedure, shortened: as §2
Thyroid gland [16] = assay: Biodistribution in thyroid of C57BL/6 mouse bearing mouse B16-F0 cells at 0.74 to 0.92 MBq, iv after 3 hrs; format: ADME, organism-based; conditions: in vivo; procedure, shortened: as §2
[17] = Ratio of drug level in tumor to liver of C57BL/6 mouse bearing mouse B16-F0 cells at 0.74 to 0.92 MBq, iv after 1 hr; format: ADME, organism-based; conditions: in vivo
Procedure, shortened: (§3)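 Tumour and organ radioactive concentrations came from whole-body cryosection counting (40 µm slices, eight per mouse, two mice per time) after tail-vein injection of the [¹²⁵I]-labelled compound (0.1 µmol) into male C57BL6 mice bearing s.c. B16-F0 melanoma. Each value is the ratio of the tumour concentration to the organ concentration.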

[18] = Biodistribution in gall bladder of C57BL/6 mouse bearing mouse B16-F0 cells at 0.74 to 0.92 MBq, iv after 6 hrs; format: ADME, organism-based; conditions: in vivo; procedure, shortened: as §1
Lung [19] = assay: Biodistribution in lung of C57BL/6 mouse bearing mouse B16-F0 cells at 0.74 to 0.92 MBq, iv after 3 hrs; format: ADME, organism-based; conditions: in vivo; procedure, shortened: as §1
Lung [20] = assay: Biodistribution in lung of C57BL/6 mouse bearing mouse B16-F0 cells at 0.74 to 0.92 MBq, iv after 1 hr; format: ADME, organism-based; conditions: in vivo; procedure, shortened: as §1
[21] = Ratio of drug level in tumor to lung of C57BL/6 mouse bearing mouse B16-F0 cells at 0.74 to 0.92 MBq, iv after 1 hr; format: ADME, organism-based; conditions: in vivo; procedure, shortened: as §3
Thyroid gland [22] = assay: Biodistribution in thyroid of C57BL/6 mouse bearing mouse B16-F0 cells at 0.74 to 0.92 MBq, iv after 6 hrs; format: ADME, organism-based; conditions: in vivo; procedure, shortened: as §2
Kidney [23] = assay: Biodistribution in kidney of C57BL/6 mouse bearing mouse B16-F0 cells at 0.74 to 0.92 MBq, iv after 1 hr; format: ADME, organism-based; conditions: in vivo; procedure, shortened: as §1
[24] = Biodistribution in uvea of C57BL/6 mouse bearing mouse B16-F0 cells at 0.74 to 0.92 MBq, iv after 3 hrs; format: ADME, organism-based, Uveal tract; conditions: in vivo; procedure, shortened: as §2
[25] = Ratio of drug level in tumor to lung of C57BL/6 mouse bearing mouse B16-F0 cells at 0.74 to 0.92 MBq, iv after 3 hrs; format: ADME, organism-based; conditions: in vivo; procedure, shortened: as §3
Blood [26] = assay: Biodistribution in blood of C57BL/6 mouse bearing mouse B16-F0 cells at 0.74 to 0.92 MBq, iv after 1 hr; format: ADME, organism-based; conditions: in vivo; procedure, shortened: as §1
Spleen [27] = assay: Biodistribution in spleen of C57BL/6 mouse bearing mouse B16-F0 cells at 0.74 to 0.92 MBq, iv after 6 hrs; format: ADME, organism-based; conditions: in vivo; procedure, shortened: as §2
Liver [28] = assay: Biodistribution in liver of C57BL/6 mouse bearing mouse B16-F0 cells at 0.74 to 0.92 MBq, iv after 1 hr; format: ADME, organism-based; conditions: in vivo; procedure, shortened: as §1
[29] = Ratio of drug level in tumor to liver of C57BL/6 mouse bearing mouse B16-F0 cells at 0.74 to 0.92 MBq, iv after 6 hrs; format: ADME, organism-based; conditions: in vivo; procedure, shortened: as §3
[30] = Biodistribution in Stomach content of C57BL/6 mouse bearing mouse B16-F0 cells at 0.74 to 0.92 MBq, iv after 3 hrs; format: ADME, organism-based; conditions: in vivo; procedure, shortened: as §1
Pancreas = assay: Biodistribution in pancreas of C57BL/6 mouse bearing mouse B16-F0 cells at 0.74 to 0.92 MBq, iv after 1 hr; format: ADME, organism-based; conditions: in vivo; procedure, shortened: as §1
[31] = Biodistribution in intestinal content of C57BL/6 mouse bearing mouse B16-F0 cells at 0.74 to 0.92 MBq, iv after 1 hr; format: ADME, organism-based; conditions: in vivo; procedure, shortened: as §1
Thyroid gland [32] = assay: Biodistribution in thyroid of C57BL/6 mouse bearing mouse B16-F0 cells at 0.74 to 0.92 MBq, iv after 24 hrs; format: ADME, organism-based; conditions: in vivo; procedure, shortened: as §2
Liver [33] = assay: Biodistribution in liver of C57BL/6 mouse bearing mouse B16-F0 cells at 0.74 to 0.92 MBq, iv after 3 hrs; format: ADME, organism-based; conditions: in vivo; procedure, shortened: as §1
[34] = Biodistribution in tumor of C57BL/6 mouse bearing mouse B16-F0 cells at 0.74 to 0.92 MBq, iv after 72 hrs; format: ADME, organism-based, Neoplasm; conditions: in vivo; procedure, shortened: as §2
[35] = Biodistribution in uvea of C57BL/6 mouse bearing mouse B16-F0 cells at 0.74 to 0.92 MBq, iv after 72 hrs; format: ADME, organism-based, Uveal tract; conditions: in vivo; procedure, shortened: as §2
[36] = Ratio of drug level in tumor to liver of C57BL/6 mouse bearing mouse B16-F0 cells at 0.74 to 0.92 MBq, iv after 3 hrs; format: ADME, organism-based; conditions: in vivo; procedure, shortened: as §3
[37] = Biodistribution in intestinal content of C57BL/6 mouse bearing mouse B16-F0 cells at 0.74 to 0.92 MBq, iv after 24 hrs; format: ADME, organism-based; conditions: in vivo; procedure, shortened: as §1
[38] = Biodistribution in uvea of C57BL/6 mouse bearing mouse B16-F0 cells at 0.74 to 0.92 MBq, iv after 24 hrs; format: ADME, organism-based, Uveal tract; conditions: in vivo; procedure, shortened: as §2
[39] = Biodistribution in Stomach content of C57BL/6 mouse bearing mouse B16-F0 cells at 0.74 to 0.92 MBq, iv after 24 hrs; format: ADME, organism-based; conditions: in vivo; procedure, shortened: as §1
Blood [40] = assay: Biodistribution in blood of C57BL/6 mouse bearing mouse B16-F0 cells at 0.74 to 0.92 MBq, iv after 3 hrs; format: ADME, organism-based; conditions: in vivo; procedure, shortened: as §1
[41] = Biodistribution in Stomach content of C57BL/6 mouse bearing mouse B16-F0 cells at 0.74 to 0.92 MBq, iv after 6 hrs; format: ADME, organism-based; conditions: in vivo; procedure, shortened: as §1
Muscle tissue = assay: Biodistribution in muscle of C57BL/6 mouse bearing mouse B16-F0 cells at 0.74 to 0.92 MBq, iv after 1 hr; format: ADME, organism-based; conditions: in vivo; procedure, shortened: as §1
[42] = Partition coefficient, log P in phosphate buffer solution at pH 7.4; format: physicochemical
Procedure, shortened: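 Shake-flask partition: 50 µM [¹²⁵I]-labelled compound in phosphate buffer pH 7.4 was mixed with 2 mL n-octanol. Each phase was γ-counted, P was taken as the octanol/buffer activity ratio, and log P was reported.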

`CCN(CC)CCNC(=O)c1nc2cc([125I])ccc2[nH]1.Cl.Cl` gave a Drug uptake (Liver [1]) of 3.38 % ID/g, a Drug uptake (Spleen [2]) of 11.51 % ID/g and an Activity [3] of 17.1%. For the same molecule, the Drug uptake (Thyroid gland [4]) was 174.73 % ID/g, the Drug uptake [5] was 14.8 % ID/g and the Drug uptake [6] was 95.86 % ID/g. The Drug uptake [7] was 9.9 % ID/g, the Drug uptake [8] was 16.1 % ID/g and the Drug uptake [9] was 24.46 % ID/g. It also gave a Drug uptake (Kidney [10]) of 4.57 % ID/g, a Drug uptake [11] of 7.1 % ID/g and a Drug uptake [12] of 160.6 % ID/g. It also gave a Drug uptake [13] of 72.05 % ID/g, a Drug uptake [14] of 12.87 % ID/g and a Drug uptake [15] of 10.09 % ID/g. It also gave a Drug uptake (Thyroid gland [16]) of 63.44 % ID/g, a Ratio [17] of 1.13 and a Drug uptake [18] of 38.11 % ID/g. The Drug uptake (Lung [19]) was 3.74 % ID/g, the Drug uptake (Lung [20]) was 5.16 % ID/g and the Ratio [21] was 2.86. The Drug uptake (Thyroid gland [22]) was 34.17 % ID/g, the Drug uptake (Kidney [23]) was 6.9 % ID/g and the Drug uptake [24] was 24.4 % ID/g. For the same molecule, the Ratio [25] was 4.31, the Drug uptake (Blood [26]) was 3.31 % ID/g and the Drug uptake (Spleen [27]) was 14.97 % ID/g. It also gave a Drug uptake (Liver [28]) of 13.08 % ID/g, a Ratio [29] of 2.93 and a Drug uptake [30] of 17.98 % ID/g. For the same molecule, the Drug uptake (Pancreas) was 6.17 % ID/g, the Drug uptake [31] was 105.55 % ID/g and the Drug uptake (Thyroid gland [32]) was 142.88 % ID/g. It also gave a Drug uptake (Liver [33]) of 7.15 % ID/g, a Drug uptake [34] of 4.5 % ID/g and a Drug uptake [35] of 7.26 % ID/g. It also gave a Ratio [36] of 2.26, a Drug uptake [37] of 3.19 % ID/g and a Drug uptake [38] of 10.44 % ID/g. The Drug uptake [39] was 2.32 % ID/g, the Drug uptake (Blood [40]) was 1.33 % ID/g and the Drug uptake [41] was 8.62 % ID/g. It also gave a Drug uptake (Muscle tissue) of 0.55 % ID/g and a logD [42] of 1.47.
